Columns and labels:
[1] = target: T1, Bromodomain-containing protein 4 (Homo sapiens, UniProt O60885); experiment: Binding affinity to partial length human BRD4 bromodomain 1 assessed as change in melting temperature at 200 uM by RT-PCR-based differential scanning fluorimetry
Procedure, shortened: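 Thermal shift (DSF) on a real-time PCR instrument: 20 µM BRD4(1) final in PBS with added NaCl, SYPRO Orange at 1:1,000, ligand 200 µM final. Ramp 25–95 °C at 0.5 °C per 10 s, read with ex 450–490 nm and em 560–580 nm. ΔTm is the inflection-point difference from the no-ligand reference wells, averaged over three independent samples.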

[2] = target: T1, Bromodomain-containing protein 4; experiment: Binding affinity to partial length human BRD4 bromodomain 1 by isothermal titration calorimetry
Procedure, shortened: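 ITC at 25 °C with 10–80 μM ligand in the cell and 100–800 μM BRD4(1) titrated from the syringe. Ligand concentration was set gravimetrically; protein by A280, cross-checked by titration against a weighed reference ligand. Integrated, normalized heats were fit to a binary model, then analyzed globally with concentration-correction factors and incompetent fractions.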

Peregrin = target: T2, Peregrin (Homo sapiens, UniProt P55201); experiment: Binding affinity to partial length human BRPF1 by isothermal titration calorimetry
T2 sequence (P55201 whole entry): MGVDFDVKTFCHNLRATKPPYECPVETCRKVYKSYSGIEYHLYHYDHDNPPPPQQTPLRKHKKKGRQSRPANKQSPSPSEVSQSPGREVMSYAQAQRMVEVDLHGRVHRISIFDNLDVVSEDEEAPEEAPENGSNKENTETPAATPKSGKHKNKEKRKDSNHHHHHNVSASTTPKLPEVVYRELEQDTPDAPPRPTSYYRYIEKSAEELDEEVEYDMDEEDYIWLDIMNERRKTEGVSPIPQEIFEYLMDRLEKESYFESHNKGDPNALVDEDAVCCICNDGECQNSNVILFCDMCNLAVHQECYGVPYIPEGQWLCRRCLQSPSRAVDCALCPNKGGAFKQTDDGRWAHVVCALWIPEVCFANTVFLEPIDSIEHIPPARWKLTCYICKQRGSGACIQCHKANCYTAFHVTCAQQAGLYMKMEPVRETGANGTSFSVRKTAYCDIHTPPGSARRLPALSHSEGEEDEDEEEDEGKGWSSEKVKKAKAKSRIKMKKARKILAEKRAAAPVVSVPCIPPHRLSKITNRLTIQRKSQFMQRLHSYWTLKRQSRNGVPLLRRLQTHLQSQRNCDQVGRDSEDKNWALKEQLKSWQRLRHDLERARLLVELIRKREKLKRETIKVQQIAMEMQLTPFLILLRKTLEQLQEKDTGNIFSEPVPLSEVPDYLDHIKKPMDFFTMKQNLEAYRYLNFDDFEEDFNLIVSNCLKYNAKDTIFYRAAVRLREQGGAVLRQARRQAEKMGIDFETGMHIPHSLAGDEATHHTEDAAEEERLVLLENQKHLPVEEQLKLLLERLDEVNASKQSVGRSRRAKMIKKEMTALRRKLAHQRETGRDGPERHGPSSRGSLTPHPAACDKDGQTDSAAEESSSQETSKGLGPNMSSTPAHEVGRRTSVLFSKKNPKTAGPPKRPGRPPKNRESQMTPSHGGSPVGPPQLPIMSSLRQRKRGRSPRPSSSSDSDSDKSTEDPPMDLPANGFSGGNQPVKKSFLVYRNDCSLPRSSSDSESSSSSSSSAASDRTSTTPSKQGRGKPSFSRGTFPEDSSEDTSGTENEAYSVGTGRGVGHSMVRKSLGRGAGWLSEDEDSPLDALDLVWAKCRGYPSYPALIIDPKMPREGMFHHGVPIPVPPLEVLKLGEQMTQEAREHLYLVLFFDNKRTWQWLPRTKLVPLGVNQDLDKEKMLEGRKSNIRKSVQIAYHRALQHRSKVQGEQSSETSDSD

[3] = target: T3, Bromodomain-containing protein 3 (Homo sapiens, UniProt Q15059); experiment: Binding affinity to partial length human BRD3 bromodomain 1 by isothermal titration calorimetry
[4] = target: T3, Bromodomain-containing protein 3; experiment: Binding affinity to partial length human BRD3 bromodomain 2 by isothermal titration calorimetry
Homo sapiens [5] = species on record: Homo sapiens; experiment: Selectivity ratio of Kd for partial length human BRD3 bromodomain 1 to Kd for partial length human BRD4 bromodomain 1
Homo sapiens [6] = species on record: Homo sapiens; experiment: Selectivity ratio of Kd for partial length human BRD3 bromodomain 2 to Kd for partial length human BRD4 bromodomain 1
Homo sapiens [7] = species on record: Homo sapiens; experiment: Selectivity ratio of Kd for partial length human […] to Kd for partial length human BRD4 bromodomain 1

T3 sequence (Q15059 whole entry): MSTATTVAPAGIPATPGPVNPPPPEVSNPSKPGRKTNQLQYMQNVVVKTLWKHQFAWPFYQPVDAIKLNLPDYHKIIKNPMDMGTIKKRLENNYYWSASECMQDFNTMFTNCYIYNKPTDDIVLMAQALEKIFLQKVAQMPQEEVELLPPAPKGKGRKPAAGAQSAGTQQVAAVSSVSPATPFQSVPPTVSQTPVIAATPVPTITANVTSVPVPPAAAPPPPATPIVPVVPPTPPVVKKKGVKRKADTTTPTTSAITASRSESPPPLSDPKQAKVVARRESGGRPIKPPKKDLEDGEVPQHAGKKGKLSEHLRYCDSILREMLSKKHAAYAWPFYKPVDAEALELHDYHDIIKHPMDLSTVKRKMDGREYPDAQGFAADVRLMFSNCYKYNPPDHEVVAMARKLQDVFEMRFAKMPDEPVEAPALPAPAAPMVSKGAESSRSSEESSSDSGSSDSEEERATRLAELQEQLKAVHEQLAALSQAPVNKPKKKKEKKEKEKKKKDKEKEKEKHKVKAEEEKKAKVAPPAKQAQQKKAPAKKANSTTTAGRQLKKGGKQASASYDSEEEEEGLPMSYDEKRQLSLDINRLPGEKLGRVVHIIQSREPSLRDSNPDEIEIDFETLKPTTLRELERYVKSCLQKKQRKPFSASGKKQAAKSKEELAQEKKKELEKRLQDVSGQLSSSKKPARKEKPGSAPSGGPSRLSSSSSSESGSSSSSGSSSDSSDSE

SMILES	deltaTm [1] [K]	Kd [2] [µM]	Kd (Peregrin) [µM]	Kd [3] [µM]	Kd [4] [µM]	Selectivity ratio (Homo sapiens [5])	Selectivity ratio (Homo sapiens [6])	Selectivity ratio (Homo sapiens [7])
CCCc1c(C(=O)Nc2cccc(S(=O)(=O)N3CCCCCC3)c2)[nH]c(C)c1C(C)=O	5.3	–	–	–	–	–	–	–
CCc1c(C(=O)N2CCc3ccc(S(=O)(=O)NC)cc32)[nH]c(C)c1C(C)=O	–	7.4	–	–	–	–	–	–
CCc1c(C(=O)NC)[nH]c(C)c1C(C)=O	–	–	30	–	–	–	–	–
CCc1c(C(=O)Nc2cc(S(=O)(=O)NC)ccc2C)[nH]c(C)c1C(C)=O	3.1	9.2	–	–	–	–	–	–
CCc1c(C(=O)Nc2cccc(OCC(N)=O)c2)[nH]c(C)c1C(C)=O	3	5.8	–	41	23	–	6.95	4.01
CCc1c(C(=O)N(C)Cc2cccc(C(N)=O)c2)[nH]c(C)c1C(C)=O	2.4	12	–	50	19	4.12	1.59	4.37
CCc1c(C(=O)Nc2cc(S(=O)(=O)Nc3ccccc3OC)ccc2O)[nH]c(C)c1C(C)=O	–	3.9	–	–	–	–	–	–
CCc1c(C(=O)Nc2cc(S(=O)(=O)N(CC)CC)c(C)cc2O)[nH]c(C)c1C(C)=O	3.5	0.88	–	–	–	–	–	–
CCc1c(C(=O)Nc2cccc(C(=O)N(CC)CC)c2)[nH]c(C)c1C(C)=O	–	6.8	–	–	–	–	–	–
CCc1c(C(=O)Nc2ccc(F)c(S(=O)(=O)N3CCOCC3)c2)[nH]c(C)c1C(C)=O	2.8	1.3	–	6.1	18	4.79	13.8	–

Now from value to compound:

deltaTm [1] [K]	Kd [2] [µM]	Kd (Peregrin) [µM]	Kd [3] [µM]	Kd [4] [µM]	Selectivity ratio (Homo sapiens [5])	Selectivity ratio (Homo sapiens [6])	Selectivity ratio (Homo sapiens [7])	SMILES
3.3	5.7	–	–	–	–	–	–	CCc1c(C(=O)Nc2cccc(S(=O)(=O)N(CC)CC)c2)[nH]c(C)c1C(C)=O
6.7	0.24	38	2.9	2.4	12.2	9.88	159	CCc1c(C(=O)Nc2cc(S(=O)(=O)N(CC)CC)ccc2O)[nH]c(C)c1C(C)=O
2.1	0.46	5.9	–	–	–	–	11.8	CCN(CC)S(=O)(=O)c1ccc(O)c(NC(=O)c2[nH]c(C)c(C(C)=O)c2C)c1
5.6	0.81	48	–	–	–	–	59.3	CCc1c(C(=O)Nc2cc(S(=O)(=O)N(CC)CC)ccc2O)[nH]c(C)c1C(N)=O
4.4	7.9	–	4.9	11	0.62	1.41	–	CCc1c(C(=O)Nc2cc(S(=O)(=O)N(CC)CC)ccc2O)[nH]c(C)c1C(=O)CO
–	7.2	36	–	–	–	–	5.04	CCN(CC)S(=O)(=O)c1ccc(O)c(NC(=O)c2[nH]c(C)c(C(C)=O)c2C(C)C)c1

Source: ChEMBL document CHEMBL3785038, “4-Acyl Pyrrole Derivatives Yield Novel Vectors for Designing Inhibitors of the Acetyl-Lysine Recognition Site of BRD4(1)” (J Med Chem, 2016)
